# Experimental data as given in ChEMBL document CHEMBL2034900, “Dual-target virtual screening by pharmacophore elucidation and molecular shape filtering” (ACS Med Chem Lett, 2012).
# Calls of active or inactive are those of the source. No cut-off for these calls is given here.
# Target: T1, Polyunsaturated fatty acid 5-lipoxygenase (Homo sapiens, UniProt P09917)
# T1 sequence (P09917 whole entry): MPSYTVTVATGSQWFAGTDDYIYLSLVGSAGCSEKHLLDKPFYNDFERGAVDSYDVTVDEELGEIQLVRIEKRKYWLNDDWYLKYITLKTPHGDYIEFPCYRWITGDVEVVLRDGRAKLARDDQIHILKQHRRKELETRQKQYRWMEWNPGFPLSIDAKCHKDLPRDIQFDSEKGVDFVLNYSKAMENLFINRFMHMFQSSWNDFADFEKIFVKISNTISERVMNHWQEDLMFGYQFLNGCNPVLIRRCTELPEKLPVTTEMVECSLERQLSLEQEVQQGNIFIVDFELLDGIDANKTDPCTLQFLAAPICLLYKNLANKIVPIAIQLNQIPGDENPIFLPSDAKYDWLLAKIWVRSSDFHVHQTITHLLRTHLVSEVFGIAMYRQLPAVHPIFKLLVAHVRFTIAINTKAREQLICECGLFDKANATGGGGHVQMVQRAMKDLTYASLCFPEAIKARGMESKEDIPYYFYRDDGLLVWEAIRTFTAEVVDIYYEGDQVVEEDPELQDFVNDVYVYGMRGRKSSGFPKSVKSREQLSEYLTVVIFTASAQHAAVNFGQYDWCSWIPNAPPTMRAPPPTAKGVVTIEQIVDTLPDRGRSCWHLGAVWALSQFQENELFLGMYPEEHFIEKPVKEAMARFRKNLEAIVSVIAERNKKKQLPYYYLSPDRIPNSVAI
# Assay: Inhibition of recombinant 5-lipoxygenase expressed in Escherichia coli BL21 using arachidonic acid as substrate incubated for 15 mins prior to substrate addition measured after 10 mins by HPLC analysis
# Method in brief: (§1)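 Compounds were first tested at 30 μM, and IC50 values were determined only for those giving at least 50% inhibition. The 5-LO assay was cell-free with HPLC read-out, and the sEH assay used a fluorescence read-out.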
row,SMILES,IC50 [µM]
1,COc1ccc(/C=N/Nc2nc3ccccc3[nH]2)cc1OC,8.1
2,COc1ccc(-c2nc3cc(C)ccc3o2)cc1OC,2.7
3,CC(C)CC(=O)Nc1nc2c(s1)CCc1ccccc1-2,16
4,CN(C)c1ccc(-n2nc3ccc4ccccc4c3n2)cc1,2.2
5,COc1cccc(CNc2nc3ccccc3n2C)c1O,7.6
6,COc1ccc(-c2nc3cc(C)ccc3[nH]2)cc1OC,36

# Target: T2, Bifunctional epoxide hydrolase 2 (Homo sapiens) (UniProt P34913)
# T2 sequence (whole entry): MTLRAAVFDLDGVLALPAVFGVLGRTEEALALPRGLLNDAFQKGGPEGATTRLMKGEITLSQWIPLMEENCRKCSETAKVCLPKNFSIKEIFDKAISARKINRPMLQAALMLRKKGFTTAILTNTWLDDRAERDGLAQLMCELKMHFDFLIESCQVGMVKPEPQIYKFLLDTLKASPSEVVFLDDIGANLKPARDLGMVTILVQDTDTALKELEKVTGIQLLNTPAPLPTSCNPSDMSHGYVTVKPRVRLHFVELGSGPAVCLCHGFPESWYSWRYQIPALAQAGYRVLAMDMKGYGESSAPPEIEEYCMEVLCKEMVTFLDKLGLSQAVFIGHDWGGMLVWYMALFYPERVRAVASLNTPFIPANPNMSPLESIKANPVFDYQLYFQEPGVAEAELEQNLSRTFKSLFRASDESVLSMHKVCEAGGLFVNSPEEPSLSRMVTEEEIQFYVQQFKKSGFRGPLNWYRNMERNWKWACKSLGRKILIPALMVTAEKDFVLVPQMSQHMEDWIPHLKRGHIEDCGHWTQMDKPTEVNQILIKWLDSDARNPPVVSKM
# Assay: (§2) Inhibition of soluble epoxide hydrolase using (3-Phenyl-oxiranyl)-acetic acid cyano-(6-methoxy-naphthalen-2-yl)-methyl ester) as substrate incubated for 15 mins prior to substrate addition measured every min for 15 mins by fluorometry
# Method in brief: as §1
row,SMILES,inhibition
1,COc1ccc(-c2nc3cc(C)ccc3o2)cc1OC,inactive
2,COc1cccc(CNc2nc3ccccc3n2C)c1O,inactive

# Target: T3, Bifunctional epoxide hydrolase 2 (Homo sapiens, UniProt P34913)
# T3 sequence (P34913 whole entry): T2 sequence (whole entry)
# Assay: as §2
# Method in brief: as §1
row,SMILES,IC50 [µM]
1,COc1ccc(CC(=O)Nc2ccc(C)cc2)cc1OC,21
2,COc1ccc(NC(=O)c2cccc(-n3cnnn3)c2)cc1,1.6
3,COc1ccc(-c2nc3cc(C)ccc3[nH]2)cc1OC,3.5
4,Cn1nnc2cc(NC(=O)NCCC3=CCCCC3)ccc21,0.47
